Shown are actives, neighbours in structure and some others; about 2.5% of the full set was active somewhere.
mABHD4 FP: inhibitors of mouse ABHD4; 370,000 tested, 0.54% active; inhibition, % at 8.92 µM; purified mABHD4, FP-Rh probe fluorescence polarization;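 active = inhibition exceeding the mean over every tested compound plus 3 SD, cut at about 30% in these data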
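System: mouse ABHD4 enzyme, wild type / Medium: HEPES pH 7.0, NaCl, Pluronic buffer / Reagent: FP-Rh activity-based fluorescent probe / Control set: S159A mutant high control, sample median low control / Detection: fluorescence polarization with parallel and perpendicular emission, 525/598 nm / Schedule: 45 min + 60 min at 25 °C / Compound dosing: 8.92 µM, single dose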
TCR CD3 inh: blocks the human TCR-CD3 interaction; inhibition, % at 9.4 µM; 360,000 tested, 0.37% active; AID 651800; TAMRA-labeled TCR probe fluorescence, biochemical; in the data active = inhibition above about 19%;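 note: recombinant mutant TCR 2C K166C tagged with TAMRA read by polarization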
HTRA1 inhibitor: blocks human HTRA1 serine peptidase. Q92743. recombinant HTRA1, FP-rhodamine activity-based probe, fluorescence polarization. inhibition, % at 5.96 µM. 340,000 tested, 0.5% active; in the data active = inhibition above about 36%
SIAE inh: blocks human sialic acid acetylesterase; Q9HAT2; SIAE FP-Rh probe binding, fluorescence polarization; inhibition, % at 9.66 µM; 370,000 tested, 0.69% active; AID 1053197;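 active = inhibition above a cutoff: mean of compounds within the control limits plus 3 SD of those, cut at about 17% in these data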
PRMT1 inh: blocks human protein arginine methyltransferase 1. AID 652257. inhibition, % at 2.79 µM. 370,000 tested, 1.3% active. recombinant PRMT1, activity-based probe fluorescence polarization;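 active = inhibition above about 21% made by adding two undisclosed values, limit read from the data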
Target sequence (Q99873 whole entry, looked up): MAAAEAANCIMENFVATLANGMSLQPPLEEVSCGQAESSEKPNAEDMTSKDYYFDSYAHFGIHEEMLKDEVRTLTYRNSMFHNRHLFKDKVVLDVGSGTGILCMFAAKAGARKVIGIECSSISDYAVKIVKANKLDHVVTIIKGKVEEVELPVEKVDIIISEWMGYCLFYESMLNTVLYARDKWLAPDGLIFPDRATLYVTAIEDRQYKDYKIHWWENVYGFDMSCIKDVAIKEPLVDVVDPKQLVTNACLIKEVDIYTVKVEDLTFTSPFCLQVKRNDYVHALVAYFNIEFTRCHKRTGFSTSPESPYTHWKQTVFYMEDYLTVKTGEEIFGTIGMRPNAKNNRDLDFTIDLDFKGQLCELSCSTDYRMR
PRMT1 confirm: confirmation of human PRMT1 inhibitors. inhibition, % at 2.79 µM. 3,300 tested, 42% active. shares compounds with PRMT1 inh. recombinant His-PRMT1, activity-based probe fluorescence polarization. AID 687036;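 active = mean inhibition across replicates above the hit cutoff derived for the earlier primary screen, cut at about 22% in these data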
Numbers stand for hits; n = inactive; x = no result shown.

SMILES | mABHD4 FP | TCR CD3 inh | HTRA1 inhibitor | SIAE inh | PRMT1 inh | PRMT1 confirm
CCOc1ccc(S(=O)(=O)N2CCC(C(=O)OC(C)C(=O)N3CCOCC3)CC2)cc1 (stereo not given) | n | n | n | n | n | x
COc1cccc(C(=O)NCC2CCN(C(=O)C(=O)c3cc4ccccc4o3)CC2)c1 | n | n | x | n | n | x
CC(C)c1ncc(CO)n1Cc1c(Cl)cccc1Cl | n | n | n | n | n | x
NC(=O)C1CCN(C2CC(=O)N(Cc3cccs3)C2=O)CC1 (stereo not given) | n | n | n | n | 74 | n
NC(=O)C1(N2CCCCC2)CCN(C(=S)Nc2ccc(S(N)(=O)=O)cc2)CC1 | n | n | n | n | 27 | 36
Cn1ccnc1SCC(=O)Nc1cccc(C(F)(F)F)c1 | n | n | n | n | n | x
CC(C)N1CC=C2C(C#N)=C(N)C(C#N)(C#N)C(c3ccccc3)C2C1 (stereo not given) | n | n | n | n | 36.8 | 33.0
O=C(C1CCCO1)N1CCN(C2=Nc3ccccc3Sc3ccccc32)CC1 (stereo not given) | n | x | x | n | n | x
COc1ccccc1/C=C/C=C1\Oc2c(ccc(O)c2CN(C)C)C1=O | n | n | n | n | 27.5 | n
Cc1cc(C)n2nc(N)c(N=Nc3cccc(Cl)c3)c2n1 | n | n | n | n | 58 | n
CC1CNC(=S)N(c2ccccc2)C1=O (stereo not given) | n | n | n | n | n | x
O=c1ccsn1Cc1ccccc1 | n | n | n | n | 37 | 44
CCOC(=O)C1CCCN(S(=O)(=O)c2ccc3c(c2)NC(=O)CO3)C1 (stereo not given) | n | n | n | n | n | x
Cc1ccc(S(=O)(=O)N(C)c2ccc(OCC(=O)Nc3nc4c(ccc5ccccc54)s3)cc2)cc1 | n | n | n | n | n | x
COc1cccc(NC(=O)CSc2ccc(-c3ccco3)nn2)c1 | n | n | n | n | 42.3 | n
NS(=O)(=O)c1ccc(CCN2C(=O)CCC2=O)cc1 | n | n | n | n | n | x
Cc1ccc2c(C(=O)CN3CCN(C(=O)c4ccco4)CC3)c(C)[nH]c2c1 | n | n | x | n | n | x
COc1ccc2nc3ccccc3[n+]([O-])c2c1 | n | n | n | n | 37 | 27
COC(=O)C1=C(C)N(Cc2ccc(C)cc2)C(=O)/C1=C\c1cc(OC)c(OC)c(OC)c1 | n | n | n | n | n | x
Cc1c([N+](=O)[O-])c(C(=O)Sc2ccc(Br)cc2)nn1C | n | n | n | n | 50 | 75
COC(=O)C1=C2SC(C)C(=O)N2C(N)=C(C#N)C1c1cc(OC)c(OC)c(OC)c1 (stereo not given) | n | n | n | n | 30.9 | n
COc1ccc(NC(=S)NCCN2CCC(C)CC2)cc1Cl | n | n | n | n | 48 | 46
Cc1ccc(N2C(=O)CC(Sc3ccccc3C(=O)O)C2=O)cc1C (stereo not given) | n | n | n | n | 62 | n
CN(C)c1ccnc(Nc2ccccc2)c1C#N | n | n | x | n | n | x
O=C(O)c1cc(-c2ccco2)nc2cc3ccccc3cc12 | n | n | n | n | 26.1 | 22.4
SMILES | mABHD4 FP | TCR CD3 inh | HTRA1 inhibitor | SIAE inh | PRMT1 inh | PRMT1 confirm
CN=C(Nc1cccc(Cl)c1)SC1CC(=O)N(c2ccc(OC)cc2)C1=O (stereo not given) | n | n | x | n | n | x
CC1=C(C(=O)Nc2ccccc2)C2(CCCCC2)C(C#N)=C(S)N1 | n | n | n | n | 26 | 25
Cc1ccc(S(=O)(=O)/N=S(/c2ccccc2)C(C)C)cc1 (stereo not given) | n | n | n | n | 35 | 70
O=C1CC(NCc2ccc3c(c2)OCO3)C(=O)N1CCc1ccccc1 (stereo not given) | n | n | n | n | 44 | n
CCN=C1SC(CC(=O)NCCc2ccc(OC)c(OC)c2)C(=O)N1CC (stereo not given) | n | n | n | n | 31.9 | n
CCCOc1ccc(N2C(=O)CC(NCCc3ccc(S(N)(=O)=O)cc3)C2=O)cc1 (stereo not given) | n | n | n | n | 51 | n
C#CCN(CC=C)Cc1ccc(OC)cc1OC | n | x | x | n | n | x
c1coc(C2Nc3ccccc3-c3nc4ccccc4n32)c1 (stereo not given) | n | n | n | n | 45 | n
CCOC(=O)c1ccc(S(=O)(=O)N2CCN(Cc3cc4c(cc3O)OCO4)CC2)cc1 | n | n | n | n | n | x
CC(C)(C)c1ccc(C(=O)CC(Sc2ccc(Cl)cc2)C(=O)O)cc1 (stereo not given) | n | n | n | n | 73 | 85
O=c1oc2ccccc2nc1/C=C(\O)c1ccccc1 | n | n | x | n | n | x
Cc1cccc(C(=O)N2CCN(S(=O)(=O)N3CCCCCC3)CC2)c1 | n | n | n | n | n | x
CC1(C)c2ccccc2N2CC(=O)N(CC(N)=O)C21C (stereo not given) | n | n | n | n | 56 | n
COc1ccc(N2C(=O)CC(n3c(CCCCO)nc4ccccc43)C2=O)cc1 (stereo not given) | n | n | n | n | 25.1 | n
Oc1ccc(/C=N/n2cc(-c3ccccc3)[nH]c2=S)cc1 | n | n | n | n | 44.2 | 23.5
OC(Cc1ccccc1Br)c1ncc(-c2ccc(Cl)cc2)[nH]1 (stereo not given) | n | n | x | n | n | x
O=C(NC1CCCCN(Cc2cccc(C(F)(F)F)c2)C1=O)c1c(F)cccc1F (stereo not given) | n | x | x | n | n | x
C/C(C/C(C)=C1/SC(=S)NC1=O)=C1\SC(=S)NC1=O | n | n | n | n | 40 | 24
O=c1[nH][nH]c(C(F)(F)F)c1/C=N/N1CCOCC1 | n | n | n | n | n | x
Cc1ccc(C(=O)Nc2nnc(CC(=O)N/N=C/c3ccncc3)s2)cc1 | n | n | n | n | n | x
S=C1NC2=C(CCC/C2=C\c2ccc(Cl)cc2)C(c2ccc(Cl)cc2)N1 (stereo not given) | n | n | n | n | 27 | n
O=C(CCl)Nc1ncc(S(=O)(=O)c2ccc([N+](=O)[O-])cc2)s1 | n | n | n | n | 33 | n
O=C1CCCCCCC1Sc1ccccc1[N+](=O)[O-] (stereo not given) | n | n | n | n | 29.6 | n
CNC(=O)Cn1nc(C)c(S(=O)(=O)N2CCOCC2)c1C | n | n | n | n | n | x
Cc1nnc2n(c1=O)N=C(c1ccc(Cl)cc1)CS2 | n | n | n | n | 56 | 57
COc1ccc(Cl)cc1NC(=O)CSc1nc2[nH]ncc2c(=O)[nH]1 | n | n | n | n | n | x

From PubChem BioAssay
